The target in test [1] is T1, Rap guanine nucleotide exchange factor 3 (Homo sapiens) (UniProt O95398).
T1 sequence (whole entry): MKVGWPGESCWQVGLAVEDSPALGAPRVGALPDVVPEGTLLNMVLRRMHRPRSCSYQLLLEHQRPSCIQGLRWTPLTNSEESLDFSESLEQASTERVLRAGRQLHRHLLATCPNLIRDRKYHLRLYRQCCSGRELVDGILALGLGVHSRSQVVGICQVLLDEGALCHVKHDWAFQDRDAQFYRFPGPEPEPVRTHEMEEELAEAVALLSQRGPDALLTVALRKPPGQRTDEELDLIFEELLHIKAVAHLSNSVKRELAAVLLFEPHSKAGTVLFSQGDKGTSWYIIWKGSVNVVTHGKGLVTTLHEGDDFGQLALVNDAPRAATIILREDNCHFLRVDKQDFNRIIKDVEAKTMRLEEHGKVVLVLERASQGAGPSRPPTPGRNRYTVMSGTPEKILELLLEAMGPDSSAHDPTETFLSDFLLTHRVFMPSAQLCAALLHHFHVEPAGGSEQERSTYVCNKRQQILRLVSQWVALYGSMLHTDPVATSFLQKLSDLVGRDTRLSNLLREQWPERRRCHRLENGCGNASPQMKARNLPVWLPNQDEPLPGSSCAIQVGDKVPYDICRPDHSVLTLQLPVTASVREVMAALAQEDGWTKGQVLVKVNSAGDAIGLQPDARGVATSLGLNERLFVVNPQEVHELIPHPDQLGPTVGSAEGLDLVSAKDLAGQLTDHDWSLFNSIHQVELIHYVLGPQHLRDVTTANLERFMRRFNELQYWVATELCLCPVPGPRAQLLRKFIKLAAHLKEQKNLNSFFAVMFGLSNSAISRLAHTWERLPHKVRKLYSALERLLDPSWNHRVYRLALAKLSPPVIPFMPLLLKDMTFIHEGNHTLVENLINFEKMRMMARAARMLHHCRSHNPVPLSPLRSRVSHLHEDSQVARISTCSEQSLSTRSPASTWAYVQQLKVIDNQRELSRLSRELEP
In words: Binding affinity to GST-tagged human EPAC1 CNBD (149 to 318 residues)expressed in Escherichia coli BL21 (DE3) assessed as induction Intermolecular NOEs peaks in PBC and BBR residues by 15N-NOESY-HSQC NMR spectroscopy.

Test [2] has as its target T2, Rap guanine nucleotide exchange factor 3 (Homo sapiens, UniProt O95398).
T2 sequence (O95398 whole entry): T1 sequence (whole entry)
In words: Binding affinity to GST-tagged human EPAC1 CNBD (149 to 318 residues) expressed in Escherichia coli BL21 (DE3) incubated for 30 mins by 8-NBD-cAMP based competitive fluorescence assay.

Test [3] concerns the target Rap guanine nucleotide exchange factor 3 (Homo sapiens, UniProt O95398, L273W). Description: Binding affinity to GST-tagged human EPAC1 L273W mutant expressed in Escherichia coli BL21 (DE3) incubated for 30 mins by 8-NBD-cAMP based competitive fluorescence assay. The procedure, abridged:
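Competitive displacement of 8-NBD-cAMP from the L273W mutant of the 149–318 construct, titrating ligand in Tris pH 7.6 buffer. […] Percent bound 8-NBD-cAMP was plotted against total ligand and fitted to a competitive-binding cubic solution to give Kd.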

The target of test [4] is T1, Rap guanine nucleotide exchange factor 3 (Homo sapiens). Description: Binding affinity to GST-tagged human EPAC1 CNBD (149 to 318 residues) expressed in Escherichia coli BL21 (DE3) incubated for 30 mins by 1H,15N-HSQC NMR spectroscopy.
Test [5] shares this target. In words: Binding affinity to GST-tagged human EPAC1 CNBD (149 to 318 residues)expressed in Escherichia coli BL21 (DE3) assessed as compound binding to cAMP-binding sites incubated for 30 mins by CHESPA method.
Test [6] shares this target. Description: Binding affinity to GST-tagged human EPAC1 CNBD (149 to 318 residues)expressed in Escherichia coli BL21 (DE3) assessed as compound binding to phosphate binding cassette region incubated for 30 mins by CHESPA method.
The target is the same in test [7]. Description: Binding affinity to GST-tagged human EPAC1 CNBD (149 to 318 residues)expressed in Escherichia coli BL21 (DE3) assessed as compound binding to base binding region incubated for 30 mins by CHESPA method.
The target is the same in test [8]. Description: Binding affinity to GST-tagged human EPAC1 CNBD (149 to 318 residues)expressed in Escherichia coli BL21 (DE3) assessed as induction of conformational changes in compound by NOESY NMR spectroscopy.
For test [9] the target is unchanged. Description: Binding affinity to GST-tagged human EPAC1 CNBD (149 to 318 residues)expressed in Escherichia coli BL21 (DE3) by STD and guanidinium HSQC NMR analysis.
For test [10] the target is unchanged. Description: Binding affinity to GST-tagged human EPAC1 CNBD (149 to 318 residues)expressed in Escherichia coli BL21 (DE3) assessed as binding to R279 Guanidinium residue by guanidinium HSQC NMR spectroscopy. The procedure, abridged: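 Human EPAC1 residues 149–318, wild type and R279A mutant, expressed GST-tagged in E. coli BL21(DE3) in 15N or 15N/13C M9 medium. GST tag removed by thrombin; protein purified by glutathione and anion-exchange steps. Guanidinium HSQC spectra of apo or ligand-saturated protein recorded at 700 MHz and 306 K in 50 mM Tris, 50 mM NaCl, 1 mM DTT, pH 7.6. Ligand came from a DMSO-d6 stock, with matching DMSO-d6 added to apo and cAMP-bound controls.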

Test [11] has the same target. Description: Binding affinity to GST-tagged human EPAC1 CNBD (149 to 318 residues)expressed in Escherichia coli BL21 (DE3) assessed as induction of perturbation of allosteric network sites by CHESCA method.

The source made the active and inactive calls. The calls are words filed in the database; no cut-off is given here.

Chain of Rap guanine nucleotide exchange factor 3 (Homo sapiens, UniProt O95398, L273W) (O95398 whole entry L273W): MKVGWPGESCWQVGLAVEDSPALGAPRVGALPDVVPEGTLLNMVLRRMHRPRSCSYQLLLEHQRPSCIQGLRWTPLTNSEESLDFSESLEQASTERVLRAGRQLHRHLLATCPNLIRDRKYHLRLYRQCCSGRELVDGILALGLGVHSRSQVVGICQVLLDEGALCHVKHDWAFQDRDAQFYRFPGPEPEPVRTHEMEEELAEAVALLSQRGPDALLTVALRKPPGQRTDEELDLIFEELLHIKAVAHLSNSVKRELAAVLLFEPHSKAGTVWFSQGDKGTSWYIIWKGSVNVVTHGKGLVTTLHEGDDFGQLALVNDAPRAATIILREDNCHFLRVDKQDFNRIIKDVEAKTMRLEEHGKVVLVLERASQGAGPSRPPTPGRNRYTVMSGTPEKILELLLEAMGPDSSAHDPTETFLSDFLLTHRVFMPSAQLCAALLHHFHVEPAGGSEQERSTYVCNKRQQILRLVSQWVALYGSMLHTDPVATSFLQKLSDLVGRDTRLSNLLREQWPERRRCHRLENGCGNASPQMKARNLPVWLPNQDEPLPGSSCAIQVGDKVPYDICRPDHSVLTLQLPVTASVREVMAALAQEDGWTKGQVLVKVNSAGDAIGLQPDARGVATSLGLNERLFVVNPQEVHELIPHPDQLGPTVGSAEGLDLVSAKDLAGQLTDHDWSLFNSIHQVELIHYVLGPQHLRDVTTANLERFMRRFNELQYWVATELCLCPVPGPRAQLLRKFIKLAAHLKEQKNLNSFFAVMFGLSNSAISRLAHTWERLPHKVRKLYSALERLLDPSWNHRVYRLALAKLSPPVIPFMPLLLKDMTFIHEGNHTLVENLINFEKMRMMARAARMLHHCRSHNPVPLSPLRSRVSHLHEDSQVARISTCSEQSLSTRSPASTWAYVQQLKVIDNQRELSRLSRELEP

As to `COc1ccc(S(=O)(=O)NC(=O)COc2ccc3ccccc3c2)cc1OC`, the outcome in [1] was Active.
The same measure, in the same setting: under `COc1ccc(OC)c(S(=O)(=O)NC(=O)COc2ccc3ccccc3c2)c1` stands “Active”.
Still for that read-out and setting: the entry for `COc1ccc(S(=O)(=O)NC(=O)COc2ccc3ccccc3c2)c(OC)c1` is “Active”.
In general, Kd refers to the free concentration of one partner at which half of the binding sites on the other are occupied at equilibrium, for simple one-to-one binding. Read a high Kd as a looser complex. In the case of `Cc1ccc(S(=O)(=O)NC(=O)COc2ccc3ccccc3c2)c(C)c1`, the figures for the Kd in test [2] and in test [3] were 6.6 µM and 4.9 µM, respectively. Further, the outcome in test [4], in test [5], in [6], in test [7], in test [8] and in [1] was Active. Besides, the result in [9], in test [10] and in [11] was Active.
As for `Nc1ncnc2c1ncn2[C@@H]1O[C@@H]2CO[P@@](O)(=S)O[C@H]2[C@H]1O`, the outcome in test [10] was Active.
